≈ marks a conversion by molar mass, not a printed value.
Assays:
Type in all cases: functional
[1] = system: Trichophyton mentagrophytes; test: Antifungal activity against Trichophyton mentagrophytes ATCC 9972
Summary of the method: (§1)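 Dermatophytes tested by CLSI M38-A2 microdilution in MOPS-buffered RPMI-1640 at pH 7.0. Inoculum 1-5 × 10^3 CFU/mL; compounds 250 to 0.24 µg/ml in twofold steps, final DMSO <1%. Incubated at 28 °C in a moist, dark chamber and read according to control growth. MIC is the lowest concentration with complete inhibition. MFC is the lowest concentration with no growth after duplicate subculture on SDA.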

[2] = system: Aspergillus niger; test: Antifungal activity against Aspergillus niger ATCC 9029
Summary of the method: (§2)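 Broth microdilution per CLSI M38-A2 in RPMI-1640 with MOPS at pH 7.0. Inoculum 1-5 × 10^3 CFU/mL, with twofold compound dilutions spanning 250-0.24 µg/ml (final DMSO <1%). Plates incubated at 35 °C, moist and dark, and read when the control fungus had grown. MIC is total growth inhibition. MFC comes from subculturing clear wells in duplicate onto SDA.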

[3] = system: Saccharomyces cerevisiae; test: Antifungal activity against Saccharomyces cerevisiae ATCC 9763
Summary of the method: (§3)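 CLSI M27-A3 broth microdilution in RPMI-1640 buffered to pH 7.0 with MOPS. Inoculum 1-5 × 10^3 CFU/mL. Compound twofold dilutions from 250 to 0.24 µg/ml, final DMSO <1%. Incubated at 35 °C in a moist, dark chamber and read at 48 h. MIC is the lowest concentration giving total growth inhibition. For MFC, 5 µL from clear wells was plated in duplicate on SDA; MFC is the lowest concentration with no growth.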

[4] = system: Aspergillus fumigatus; test: Antifungal activity against Aspergillus fumigatus ATCC 26934; summary of the method: as §2
[5] = system: Candida albicans; test: Antifungal activity against Candida albicans ATCC 10213; summary of the method: as §3
[6] = system: Cryptococcus neoformans; test: Antifungal activity against Cryptococcus neoformans ATCC 32264; summary of the method: as §3
[7] = system: Nannizzia gypsea; test: Antifungal activity against Microsporum gypseum C 115 2000; summary of the method: as §1
[8] = system: Candida tropicalis; test: Antifungal activity against Candida tropicalis C 131 2000; summary of the method: as §3
[9] = system: Trichophyton rubrum; test: Antifungal activity against Trichophyton rubrum C 113 2000; summary of the method: as §1
[10] = system: Aspergillus flavus; test: Antifungal activity against Aspergillus flavus ATCC 9170; summary of the method: as §2

SMILES	MFC [1] [µg/mL]	MIC [1] [µg/mL]	MFC [2] [µg/mL]	MIC [2] [µg/mL]	MFC [3] [µg/mL]	MIC [3] [µg/mL]	MFC [4] [µg/mL]	MIC [4] [µg/mL]	MFC [5] [µg/mL]	MIC [5] [µg/mL]	MFC [6] [µg/mL]	MIC [6] [µg/mL]	MFC [7] [µg/mL]	MIC [7] [µg/mL]	MFC [8] [µg/mL]	MIC [8] [µg/mL]	MFC [9] [µg/mL]	MIC [9] [µg/mL]	MFC [10] [µg/mL]	MIC [10] [µg/mL]
O=C1C=CC(O)N1CCCCc1ccccc1 (centres undefined)	125 (≈ 540 µM)	62.5 (≈ 270 µM)	> 250	> 250	> 250	> 250	> 250	> 250	> 250	> 250	> 250	250 (≈ 1080 µM)	250 (≈ 1080 µM)	125 (≈ 540 µM)	> 250	> 250	250 (≈ 1080 µM)	62.5 (≈ 270 µM)	> 250	> 250
CC1=CC(O)N(Cc2ccccc2)C1=O (centres undefined)	> 250	> 250	> 250	> 250	> 250	> 250	> 250	> 250	> 250	> 250	> 250	> 250	> 250	> 250	> 250	> 250	> 250	> 250	> 250	> 250
CC1=CC(O)N(CCc2ccccc2)C1=O (centres undefined)	> 250	> 250	> 250	> 250	> 250	> 250	> 250	> 250	> 250	> 250	> 250	> 250	> 250	> 250	> 250	> 250	> 250	> 250	> 250	> 250
O=C1C(c2ccccc2)=C(c2ccccc2)C(=O)N1c1ccccc1	> 250	> 250	> 250	> 250	> 250	> 250	> 250	> 250	> 250	> 250	> 250	> 250	> 250	> 250	> 250	> 250	> 250	> 250	> 250	> 250
CC(=O)N1CCN(c2ccc(OCC3COC(Cn4ccnc4)(c4ccc(Cl)cc4Cl)O3)cc2)CC1 (centres undefined) [KETOCONAZOLE]	0.12 (≈ 0.226 µM)	0.03 (≈ 0.0565 µM)	1.95 (≈ 3.67 µM)	0.24 (≈ 0.452 µM)	0.97 (≈ 1.83 µM)	0.48 (≈ 0.903 µM)	3.9 (≈ 7.34 µM)	0.12 (≈ 0.226 µM)	1.95 (≈ 3.67 µM)	0.48 (≈ 0.903 µM)	1.95 (≈ 3.67 µM)	0.24 (≈ 0.452 µM)	0.24 (≈ 0.452 µM)	0.06 (≈ 0.113 µM)	0.97 (≈ 1.83 µM)	–	0.12 (≈ 0.226 µM)	0.03 (≈ 0.0565 µM)	3.9 (≈ 7.34 µM)	0.48 (≈ 0.903 µM)
O=C1CCC(=O)N1CCCc1ccccc1	> 250	> 250	> 250	> 250	> 250	> 250	> 250	> 250	> 250	> 250	> 250	> 250	> 250	> 250	> 250	> 250	> 250	> 250	> 250	> 250
CC1=CC(=O)N(CCCc2ccccc2)C1O (centres undefined)	> 250	250 (≈ 1080 µM)	> 250	> 250	> 250	> 250	> 250	> 250	> 250	> 250	> 250	250 (≈ 1080 µM)	> 250	250 (≈ 1080 µM)	> 250	> 250	> 250	250 (≈ 1080 µM)	> 250	> 250
C[C@@H]1[C@H](O)[C@@H](C)/C=C/C=C/C=C/C=C/C=C/C=C/C=C/[C@H](O[C@@H]2O[C@H](C)[C@@H](O)[C@H](N)[C@@H]2O)C[C@@H]2O[C@](O)(C[C@@H](O)C[C@@H](O)[C@H](O)CC[C@@H](O)C[C@@H](O)CC(=O)O[C@H]1C)C[C@H](O)[C@H]2C(=O)O [AMPHOTERICIN B]	0.24 (≈ 0.26 µM)	0.06 (≈ 0.0649 µM)	3.9 (≈ 4.22 µM)	0.48 (≈ 0.519 µM)	1.95 (≈ 2.11 µM)	0.48 (≈ 0.519 µM)	0.97 (≈ 1.05 µM)	0.48 (≈ 0.519 µM)	1.95 (≈ 2.11 µM)	0.97 (≈ 1.05 µM)	0.97 (≈ 1.05 µM)	0.24 (≈ 0.26 µM)	0.48 (≈ 0.519 µM)	0.12 (≈ 0.13 µM)	0.97 (≈ 1.05 µM)	0.48 (≈ 0.519 µM)	0.24 (≈ 0.26 µM)	0.06 (≈ 0.0649 µM)	1.95 (≈ 2.11 µM)	0.48 (≈ 0.519 µM)
O=C1CCC(=O)N1Cc1ccccc1	> 250	> 250	> 250	> 250	> 250	> 250	> 250	> 250	> 250	> 250	> 250	> 250	> 250	> 250	> 250	> 250	> 250	> 250	> 250	> 250
